Assay outcomes deposited in PubChem by The Scripps Research Institute Molecular Screening Center.
In the library only some 1.1% were active in any assay of this set; here they are far more common.
LYPLA1 inh = LYPLA1 inhibitors, primary screen, counter-screen for PME1 inhibitor project, biochemical, fluorescence polarization, FP-Rh probe ABPP; recombinant LYPLA1; hit rate 0.16% among 320,000; Acyl-protein thioesterase 1 (Homo sapiens), O75608; AID 2174, 2009; inhibition, % at 5.9 µM;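 active = inhibition above the mean of all tested compounds plus 3 SD, set per campaign, cut at about 14% in these data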;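 note: inhibitors block serine hydrolase probe labeling of LYPLA1 so polarization falls; 0% = enzyme with DMSO and 100% = wells lacking LYPLA1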
LYPLA2 counter = LYPLA2 inhibitors, primary screen, counter-screen for PME1 inhibitor project, biochemical, fluorescence polarization, FP-Rh probe ABPP; Acyl-protein thioesterase 2 (Homo sapiens), O95372; recombinant LYPLA2; inhibition, % at 5.9 µM; hit rate 0.38% among 320,000; AID 2177, 2009;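 active = inhibition above the screen-wide mean plus 3 SD, limit set per campaign, cut at about 26% in these data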;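 note: 0% = LYPLA2 with DMSO and 100% = wells lacking LYPLA2 enzyme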
Target sequence (O95372 whole entry, looked up): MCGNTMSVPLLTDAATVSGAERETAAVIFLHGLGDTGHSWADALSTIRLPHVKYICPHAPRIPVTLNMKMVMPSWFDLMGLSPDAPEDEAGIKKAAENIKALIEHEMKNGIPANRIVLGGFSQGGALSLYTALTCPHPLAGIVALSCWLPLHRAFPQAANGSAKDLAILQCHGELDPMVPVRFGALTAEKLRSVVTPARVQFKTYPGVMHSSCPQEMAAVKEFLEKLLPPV
PREPL inhibitor = PREPL enzyme inhibitors, primary screen, biochemical, fluorescence polarization; hit rate 0.68% among 320,000; inhibition, % at 5.96 µM; AID 2751, 2010; Prolyl endopeptidase-like (Homo sapiens), Q4J6C6; recombinant PREPL, fluorescence polarization activity-based probe; in the data active = inhibition above about 43%;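 note: 0% = enzyme with DMSO and 100% = wells lacking enzyme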
proCasp3 act = activators of human procaspase-3 D3A mutant, primary screen, biochemical, absorbance, PC-3 D3A mutant, single concentration. Caspase-3 (Homo sapiens), P42574. recombinant procaspase-3 D3A, Ac-DEVD-pNA absorbance 405 nm. activation, % at 8.5 µM. hit rate 0.11% among 330,000. AID 463141, 2010;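 active = activation above the mean of all tested compounds plus 3 SD, cut at about 21% in these data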;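 note: 0% = DMSO alone and 100% = DMSO wells spiked with extra 5 µM PC-3 D3A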
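assay system = Procaspase-3 D3A mutant | signal = absorbance at 405 nm, 0 and 120 min | times = 1 h preincubation plus 2 h reaction at 25 °C | repeats = single replicate | read-out = % activation between DMSO and enzyme-spiked controls | medium = Zinc-free HEPES saline buffer with Triton X-100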
procasp7 counter = procaspase-7 activators, primary screen, counter-screen for procaspase-3 activator project, biochemical, absorbance, HTS, human; Caspase-7 (Homo sapiens), P55210; recombinant procaspase-7, Ac-DEVD-pNA absorbance 405 nm; D23A/D198A/D206A triple mutant, cannot self-cleave; scale: DMSO 0, 5 µM enzyme 100; activation, % at 8.5 µM; hit rate 0.093% among 330,000; AID 463210, 2010;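 active = percent activation above the screen-wide mean plus 3 SD, cut at about 25% in these data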
Target sequence (P55210 whole entry D23A/D198A/D206A): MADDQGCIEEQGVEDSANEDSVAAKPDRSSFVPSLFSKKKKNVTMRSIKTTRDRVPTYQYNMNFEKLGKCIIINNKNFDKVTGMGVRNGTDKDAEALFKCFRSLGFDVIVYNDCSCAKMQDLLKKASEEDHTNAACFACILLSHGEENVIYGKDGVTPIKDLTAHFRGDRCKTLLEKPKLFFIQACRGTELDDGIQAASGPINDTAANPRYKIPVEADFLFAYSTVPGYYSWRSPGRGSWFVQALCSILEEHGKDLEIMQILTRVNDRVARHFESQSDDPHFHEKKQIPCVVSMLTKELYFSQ
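System: Procaspase-7 triple mutant (PC-7 D3A); measure: % activation from two-timepoint absorbance difference, scaled to controls; times: 1 h compound preincubation, 2 h substrate cleavage, 25 °C; also added: Ac-DEVD-pNA substrate, 400 µM as added; measured by: Epi-absorbance of released pNA at 405 nm, two timepoints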
LYPLA1 confirm = LYPLA1 inhibitors, retest, confirmation, counter-screen for PME1 inhibitor project, biochemical, fluorescence polarization, FP-Rh probe ABPP | inhibition, % at 5.9 µM | hit rate 69% among 480 | shares compounds with LYPLA1 inh | recombinant LYPLA1 | AID 2233, 2010;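 active = mean inhibition across replicates above the hit cutoff set in the primary screen, cut at about 15% in these data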;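 note: loss of FP-Rh probe labeling of LYPLA1 seen as lower polarization; 0% = LYPLA1 with DMSO and 100% = wells lacking LYPLA1 enzyme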
LYPLA2 conf = LYPLA2 inhibitors, retest, confirmation, counter-screen for PME1 inhibitor project, biochemical, fluorescence polarization, FP-Rh probe ABPP | hit rate 72% among 1,100 | inhibition, % at 5.9 µM | recombinant LYPLA2 | shares compounds with LYPLA2 counter;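 active = mean inhibition across replicates above the hit cutoff set in the primary screen, cut at about 26% in these data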;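 note: blocked labeling of the enzyme by serine hydrolase FP-Rh probe lowers polarization; 0% = enzyme with DMSO and 100% = wells lacking LYPLA2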
Active calls of the source: *; . = not tested or not shown.

SMILES | LYPLA1 inh | LYPLA2 counter | PREPL inhibitor | proCasp3 act | procasp7 counter | LYPLA1 confirm | LYPLA2 conf
COc1ccc(/C=N/n2cnnc2)cc1COc1ccccn1 | 0 | 1 | 3 | 0 | 12 | . | .
CN(CC(=O)Nc1ccc(Cl)c(C(F)(F)F)c1)C(=O)c1cccc(N2C(=O)CCC2=O)c1 | -9 | -1 | 6 | 4 | -5 | . | .
COc1ccc(CC(C)N2CCN(c3cccc(C(F)(F)F)c3)CC2)cc1OC (stereo not drawn) | 25* | 31* | 9 | -6 | 0 | 32* | 35*
CNC[C@@H]1Oc2ccc(NC(=O)Nc3ccccc3)cc2C(=O)N([C@@H](C)CO)C[C@H]1C | . | . | 4 | 3 | -3 | . | .
Nc1nc(NCc2ccco2)nc(N2CCN(Cc3ccccc3)CC2)c1[N+](=O)[O-] | 29* | 48* | -6 | 5 | 5 | 42* | 48*
CC(=O)c1sc(NC(=O)C2CCN(C(=O)c3ccccc3C)CC2)nc1-c1ccccc1 | 25* | 27* | -6 | 1 | -1 | 32* | 14
O=c1ccc2ccc(Oc3ccc([N+](=O)[O-])cc3Cl)cc2o1 | 16* | 70* | 27 | 6 | 6 | 22* | 66*
CN1CCN(Cc2cccc(Oc3ccccc3)c2)CC1 | -2 | -1 | 2 | 0 | 8 | . | .
CCNC(=O)N(C)C[C@H]1N[C@@](C)(C(=O)OC)[C@H]2C(=O)N(Cc3ccccc3)C(=O)[C@@H]12 | . | . | 2 | 17 | -2 | . | .
COc1ccccc1CNC(=O)[C@H](NC(=O)C1CCN(C(=O)[C@@H](N)CCSC)CC1)C(C)C | 0 | 3 | -2 | 6 | -1 | . | .
CCCn1c(C(C)Nc2nc(-c3ccc(Cl)c([N+](=O)[O-])c3)cs2)nc2cc(Cl)c(N3CCCCC3)cc21 (stereo not drawn) | 4 | -2 | 4 | -1 | -4 | . | .
O=c1[nH][nH]c(C(F)(F)F)c1C=Nc1ccccc1 | 2 | 1 | 0 | 3 | -5 | . | .
COc1ccc(C(CNC(=O)COc2ccc(-c3ccccc3)cc2)N2CCOCC2)cc1 (stereo not drawn) | 45* | 44* | 20 | 11 | 4 | 57* | 45*
O=C(Cc1ccccc1)Nc1nc2ccccc2s1 | -7 | -5 | -8 | -7 | -2 | . | .
Cc1cc(N/N=C/c2ccccc2O)c2ccccc2n1 | -4 | 2 | 27 | -36 | -14 | . | .
Cc1onc(-c2ccccc2Cl)c1C(=O)NCc1ccc2c(c1)cc(C)n2C | 16* | 22 | 30 | -2 | -2 | 13 | .
O=C(Nc1ccc2oc(-c3cccnc3)nc2c1)c1ccc2c(c1)OCCO2 | 21* | 47* | 10 | 6 | 5 | 53* | 49*
CCSc1ncc(/C=N/Nc2ccccc2)n1C | -2 | 2 | 19 | 1 | -5 | . | .
COc1ccc(-c2oc(=O)c3cc(OC)c(OC)cc3c2-c2cc(F)cc(OC)c2)cc1 | 0 | -1 | -2 | -2 | 8 | . | .
CC(C)NC(=O)/C(=C\c1cccc([N+](=O)[O-])c1)NC(=O)c1ccccc1 | 4 | 4 | 0 | -6 | 3 | . | .
CCCCC(=Nc1ccc(N)cc1)C1=C(O)C(C(=O)OC)C(C)(C)CC1=O (stereo not drawn) | 23* | 28* | 30 | -2 | -6 | 3 | 5
CCOC(=O)C1(O)CSc2nc3sc(C(=O)O)c(C)c3c(=O)n21 (stereo not drawn) | 14* | 13 | 9 | 2 | 3 | 5 | .
CCOC(=O)CCc1c(C)nc(SCc2ccc(C(=O)O)cc2)c(C#N)c1C | 20* | 43* | -3 | 8 | 8 | 39* | 59*
O=C(CCCCCN1C(=O)c2ccccc2C1=O)Oc1ccc2c3c(c(=O)oc2c1)CCC3 | 32* | 20 | 15 | -1 | 4 | 51* | .
CCN(CC)S(=O)(=O)c1cc(NC(=O)C2CSC3(C)CCC(=O)N23)ccc1C (stereo not drawn) | -3 | 4 | 0 | -44 | -8 | . | .
SMILES | LYPLA1 inh | LYPLA2 counter | PREPL inhibitor | proCasp3 act | procasp7 counter | LYPLA1 confirm | LYPLA2 conf
c1ccc(Cn2nnnc2C(c2ccccc2)N2CCN(c3nc4ccccc4s3)CC2)cc1 (stereo not drawn) | 3 | 1 | 27 | -5 | 4 | . | .
O=c1[nH]c(CN2CCN(C/C=C/c3ccccc3)CC2)nc2cc(Cl)ccc12 | 34* | 32* | -39 | -8 | 5 | 41* | 31*
CCn1c(CSc2nc3ccccc3[nH]2)nc2cc(C(=O)O)ccc21 | 20* | 24 | 15 | -7 | 6 | 14 | .
CC(=O)N1CCC2(CC1)C/C(=N\NC(=S)Nc1ccccc1C)c1cc(O)ccc1O2 | 17* | 48* | 31 | 0 | -9 | 29* | 55*
COc1ccc2c(c1)C(=NNc1ccc(C(=O)O)cc1)c1cc(OC)ccc1-2 | 28* | 37* | 27 | -3 | 1 | 19* | 18
O=C1Cc2ccccc2C(c2ccc(Br)cc2)N1 (stereo not drawn) | 22* | 30* | -1 | 5 | -2 | 29* | 27*
CCOc1ccc(C(=O)C2CCN(C(=O)c3ccccc3C(=O)O)CC2)cc1 | 0 | 0 | -2 | 5 | 9 | . | .
O=[N+]([O-])c1cccc(/C=N/N2CCN(Cc3ccc(Cl)cc3)CC2)c1 | 29* | 41* | 30 | 8 | 4 | 37* | 53*
Cc1ccc(SCC(=O)OCC(=O)NCCc2ccccc2)cc1 | 1 | 0 | -2 | -4 | 18 | . | .
O=C1N=C(N2CCN(Cc3ccccc3)CC2)S/C1=C/c1cccs1 | 25* | 47* | -22 | 4 | 3 | 36* | 55*
CSCCC(NC(=O)/C(=C\c1ccc(Cl)cc1)NC(=O)c1ccccc1)C(=O)O (stereo not drawn) | 3 | 4 | 12 | 4 | -8 | . | .
Cc1ccc(OCc2cc(C(=O)N3CCC(Oc4cccnc4)CC3)no2)cc1C | 38* | 48* | 6 | 5 | -4 | 38* | 38*
COc1ccc(CNC(=O)COC(=O)c2ccc(OCC3CCCO3)cc2)cc1 (stereo not drawn) | -1 | 2 | 19 | -1 | 8 | . | .
COc1ccc(C(=O)NC(=S)Nc2ccc(CN3CCOCC3)cc2)cc1Cl | 22* | 60* | -13 | 1 | -11 | 21* | 46*
